The values below come from ChEMBL document CHEMBL1124265, “Effects of D-amino acid substitution on antagonist activities of angiotensin II analogues” (J Med Chem, 1988).

Residues, ends and D or L forms follow the SMILES beside them.

Assay [1] concerns Rattus norvegicus. Put plainly: In vivo AII-like activity, expressed as percent activity relative to AII (angiotensin II), measured in rat blood pressure assay. The class given is functional. The method in brief: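 Rat blood pressure assay in vivo. Residual agonist activity is expressed as percent activity relative to AII.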
The species entered for assay [2] is Rattus norvegicus. Put plainly: Dose required for the two fold increase in the dose of AII to produce the same elevation in blood pressure as in the control period. Type of assay: functional. The method in brief:
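Rat blood pressure assay in vivo, using 250-g rats. ID50 is the antagonist dose, in ng/rat per min, that requires a twofold increase in the AII dose to give the same blood pressure rise as in the control period.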

Assay [3] has as its target Angiotensin II receptor (Homo sapiens) (UniProt P30556+P50052). Put plainly: In vitro angiotensin II-like activity, expressed as percent relative to angiotensin II, measured in the rabbit aorta strip assay. The class given is functional, tissue-based. The settings on record: Oryctolagus cuniculus.

With `CC[C@H](C)[C@H](NC(=O)[C@H](Cc1ccc(O)cc1)NC(=O)[C@@H](NC(=O)[C@@H](CCCN=C(N)N)NC(=O)[C@@H](N)CC(=O)O)C(C)C)C(=O)NC(Cc1c[nH]cn1)C(=O)N1CCC[C@@H]1C(=O)N[C@@H](C(=O)O)[C@@H](C)CC` (stereo in doubt) [listing 1 of 2 here], the Biological activity with Rattus norvegicus [1] was determined as 0.014%.

For the compound `CC[C@H](C)[C@H](NC(=O)[C@H](Cc1ccc(O)cc1)NC(=O)[C@@H](NC(=O)[C@H](CCCNC(=N)N)NC(=O)C[C@@H](N)C(=O)O)C(C)C)C(=O)N[C@@H](Cc1c[nH]cn1)C(=O)N1CCC[C@H]1C(=O)N[C@@H](CC(C)C)C(=O)O`, in the assay listed under Rattus norvegicus [2], the ID50 is given as 15 ng min-1 rat-1.

The compound `CC[C@H](C)[C@H](NC(=O)[C@H](Cc1ccc(O)cc1)NC(=O)[C@@H](NC(=O)[C@H](CCCN=C(N)N)NC(=O)[C@@H](N)CC(=O)O)C(C)C)C(=O)N[C@@H](Cc1c[nH]cn1)C(=O)N1CCC[C@H]1C(=O)N[C@H](C(=O)O)C(C)C` (H-DRVYIHPV-OH) registered a Biological activity in the assay on Rattus norvegicus [1] of 0.5%.

Take `CC[C@H](C)[C@H](NC(=O)[C@H](Cc1ccc(O)cc1)NC(=O)[C@@H](NC(=O)[C@H](CCCNC(=N)N)NC(=O)CNC)C(C)C)C(=O)N[C@@H](Cc1c[nH]cn1)C(=O)N1CCC[C@H]1C(=O)N[C@H](Cc1ccc(Cl)cc1)C(=O)O`: the ID50 in the assay listed under Rattus norvegicus [2] is 25 ng min-1 rat-1.

Consider `CC[C@H](C)[C@H](NC(=O)[C@H](Cc1ccc(O)cc1)NC(=O)[C@@H](NC(=O)[C@@H](CCCNC(=N)N)NC(=O)CNC)C(C)C)C(=O)N[C@@H](Cc1c[nH]cn1)C(=O)N1CCC[C@@H]1C(=O)N[C@H](Cc1ccc(Cl)cc1)C(=O)O`, for which the Biological activity in assay [3] was -0%.

Take `CC[C@H](C)[C@H](NC(=O)[C@H](Cc1ccc(O)cc1)NC(=O)[C@@H](NC(=O)[C@H](CCCNC(=N)N)NC(=O)CNC)C(C)C)C(=O)N[C@@H](Cc1c[nH]cn1)C(=O)N1CCC[C@H]1C(=O)N[C@H](Cc1ccc2ccccc2c1)C(=O)O`: the ID50 in the assay listed under Rattus norvegicus [2] amounted to 25 ng min-1 rat-1.

On to `CC[C@H](C)[C@H](NC(=O)[C@H](Cc1ccc(O)cc1)NC(=O)[C@@H](NC(=O)[C@@H](CCCNC(=N)N)NC(=O)CNC)C(C)C)C(=O)N[C@@H](Cc1c[nH]cn1)C(=O)N1CCC[C@@H]1C(=O)N[C@@H](Cc1ccc2ccccc2c1)C(=O)O`, for which the Biological activity in assay [3] is -0%.

On to `CC[C@H](C)[C@H](NC(=O)[C@@H]1CCCN1C(=O)[C@@H](Cc1c[nH]cn1)NC(=O)[C@@H](NC(=O)[C@@H](Cc1ccc(O)cc1)NC(=O)[C@@H](NC(=O)[C@H](CCCN=C(N)N)NC(=O)CNC)C(C)C)[C@@H](C)CC)C(=O)O`, for which the Biological activity in assay [3] is -0%.

In the assay with Rattus norvegicus [1], `CC(C)[C@H](NC(=O)[C@H](CCCN=C(N)N)NC(=O)[C@@H](N)CC(N)=O)C(=O)N[C@H](Cc1ccc(O)cc1)C(=O)N[C@H](C(=O)N[C@@H](Cc1c[nH]cn1)C(=O)N1CCC[C@H]1C(=O)N[C@@H](Cc1ccccc1)C(=O)O)C(C)C` had a Biological activity of 0.03%.

`COC(=O)[C@H](Cc1ccccc1)NC(=O)[C@@H]1CCCN1C(=O)[C@H](Cc1c[nH]cn1)NC(=O)[C@@H](NC(=O)[C@H](Cc1ccc(O)cc1)NC(=O)[C@@H](NC(=O)[C@H](CCCN=C(N)N)NC(=O)[C@@H](N)CC(N)=O)C(C)C)C(C)C` (H-NRVYVHPF-OMe) showed a Biological activity with Rattus norvegicus [1] of 10%.

On to `CC[C@H](C)[C@H](NC(=O)[C@H](Cc1ccc(O)cc1)NC(=O)[C@@H](NC(=O)[C@@H](CCCNC(=N)N)NC(=O)CNC)C(C)C)C(=O)N[C@@H](Cc1c[nH]cn1)C(=O)N1CCC[C@@H]1C(=O)NC(Cc1c[nH]c2ccccc12)C(=O)O` (stereo in doubt), for which the Biological activity in assay [3] is -0%.

`CC[C@H](C)[C@H](NC(=O)[C@H](Cc1ccc(O)cc1)NC(=O)[C@@H](NC(=O)[C@H](CCCN=C(N)N)NC(=O)[C@@H](N)CC(=O)O)C(C)C)C(=O)N[C@@H](Cc1c[nH]cn1)C(=O)N1CCC[C@H]1C(=O)N[C@@](C)(Cc1ccccc1)C(=O)O` came in with a Biological activity with Rattus norvegicus [1] of 80%.

Turning to `CC[C@H](C)[C@H](NC(=O)[C@H](Cc1ccc(O)cc1)NC(=O)[C@@H](NC(=O)[C@@H](CCCNC(=N)N)NC(=O)CNC)C(C)C)C(=O)NC(Cc1c[nH]cn1)C(=O)N1CCC[C@@H]1C(=O)N[C@@H](C(=O)O)C(C)C` (stereo in doubt), in assay [3], the Biological activity is -0%.

With `CC[C@H](C)[C@H](NC(=O)[C@@H]1CCCN1C(=O)[C@H](Cc1c[nH]cn1)NC(=O)[C@@H](NC(=O)[C@@H](Cc1ccc(O)cc1)NC(=O)[C@@H](NC(=O)[C@@H](CCCN=C(N)N)NC(=O)CNC)C(C)C)[C@@H](C)CC)C(=O)O`, the Biological activity in assay [3] is -0%.

As for `CC[C@H](C)[C@H](NC(=O)[C@H](Cc1ccc(O)cc1)NC(=O)[C@@H](NC(=O)[C@H](CCCN=C(N)N)NC(=O)[C@@H](N)CC(=O)O)C(C)C)C(=O)N[C@@H](Cc1c[nH]cn1)C(=O)N1CCC[C@H]1C(=O)N[C@@H](Cc1ccc(N)cc1)C(=O)O`, the Biological activity in the assay on Rattus norvegicus [1] is recorded as 53%.

As for `CC[C@H](C)[C@H](NC(=O)[C@@H]1CCCN1C(=O)[C@H](Cc1c[nH]cn1)NC(=O)[C@@H](NC(=O)[C@@H](Cc1ccc(O)cc1)NC(=O)[C@@H](NC(=O)[C@H](CCCN=C(N)N)NC(=O)CNC)C(C)C)[C@@H](C)CC)C(=O)O`, the Biological activity in assay [3] is -0%.

For the compound `CC[C@H](C)[C@H](NC(=O)[C@H](Cc1ccc(O)cc1)NC(=O)[C@@H](NC(=O)[C@@H](CCCNC(=N)N)NC(=O)CNC)C(C)C)C(=O)N[C@@H](Cc1c[nH]cn1)C(=O)N1CCC[C@@H]1C(=O)N[C@](C)(Cc1ccccc1)C(=O)O`, the Biological activity in assay [3] was -0%.

Turning to `CC[C@H](C)[C@H](NC(=O)[C@H](Cc1ccc(O)cc1)NC(=O)[C@@H](NC(=O)[C@@H](CCCNC(=N)N)NC(=O)CNC)C(C)C)C(=O)N[C@@H](Cc1c[nH]cn1)C(=O)N1CCC[C@@H]1C(=O)N[C@H](Cc1ccccc1)C(N)=O`, in assay [3], the Biological activity was -0%.

As to `CC[C@H](C)[C@H](NC(=O)[C@H](Cc1ccc(O)cc1)NC(=O)[C@@H](NC(=O)[C@@H](CCCNC(=N)N)NC(=O)CNC)C(C)C)C(=O)N[C@@H](Cc1c[nH]cn1)C(=O)N1CCC[C@@H]1C(=O)N[C@H](Cc1ccc(B(O)O)cc1)C(=O)O`, the Biological activity in assay [3] was -0%.

As to `CC[C@H](C)[C@H](NC(=O)[C@@H]1CCCN1C(=O)[C@H](Cc1c[nH]cn1)NC(=O)[C@H](NC(=O)[C@@H](Cc1ccc(O)cc1)NC(=O)[C@@H](NC(=O)[C@H](CCCN=C(N)N)NC(=O)CNC)C(C)C)C(C)C)C(=O)O`, the Biological activity in assay [3] was -0%.

The compound `CC(C)[C@H](NC(=O)[C@H](CCCNC(=N)N)NC(=O)[C@@H](N)CC(N)=O)C(=O)N[C@@H](Cc1ccc(O)cc1)C(=O)N1CCC[C@@H]1C(=O)N[C@@H](Cc1c[nH]cn1)C(=O)N1CCC[C@H]1C(=O)N[C@@H](Cc1ccccc1)C(=O)O` gave a Biological activity in the assay with Rattus norvegicus [1] of 0.05%.

Regarding `CC[C@H](C)[C@H](NC(=O)[C@H](Cc1ccc(O)cc1)NC(=O)[C@@H](NC(=O)[C@H](CCCN=C(N)N)NC(=O)[C@@H](N)CC(=O)O)C(C)C)C(=O)N[C@@H](Cc1c[nH]cn1)C(=O)N1CCC[C@H]1C(=O)N[C@@H](Cc1ccc(Br)cc1)C(=O)O`, in the assay with Rattus norvegicus [1], the Biological activity stood at 50%.

The compound `CC[C@H](C)[C@H](NC(=O)[C@H](Cc1ccc(O)cc1)NC(=O)[C@@H](NC(=O)[C@H](CCCN=C(N)N)NC(=O)[C@@H](N)CC(=O)O)C(C)C)C(=O)N[C@@H](Cc1c[nH]cn1)C(=O)N1CCC[C@H]1C(=O)N[C@@H](Cc1c[nH]c2ccccc12)C(=O)O` (H-DRVYIHPW-OH) gave a Biological activity with Rattus norvegicus [1] of 22.2%.

Turning to `CC(C)[C@H](NC(=O)[C@H](CCCN=C(N)N)NC(=O)[C@@H](N)CC(N)=O)C(=O)N[C@@H](Cc1ccc(O)cc1)C(=O)N[C@H](C(=O)N[C@@H](Cc1c[nH]cn1)C(=O)N1CCC[C@H]1C(=O)N[C@@H](Cc1ccccc1)C(N)=O)C(C)C` (H-NRVYVHPF-NH2), the Biological activity in the assay on Rattus norvegicus [1] came to 3%.

For `CC[C@H](C)[C@H](NC(=O)[C@H](Cc1ccc(O)cc1)NC(=O)[C@@H](NC(=O)[C@@H](CCCN=C(N)N)NC(=O)[C@@H](N)CC(=O)O)C(C)C)C(=O)NC(Cc1c[nH]cn1)C(=O)N1CCC[C@@H]1C(=O)N[C@@H](C(=O)O)[C@@H](C)CC` (stereo in doubt) [listing 2 of 2 here], the Biological activity in assay [3] was -0%.

With `CC(C)[C@H](NC(=O)[C@H](CCCN=C(N)N)NC(=O)[C@@H](N)CC(N)=O)C(=O)N[C@@H](Cc1ccc(O)cc1)C(=O)N1CCC[C@H]1C(=O)N[C@@H](Cc1c[nH]cn1)C(=O)N1CCC[C@H]1C(=O)N[C@@H](Cc1ccccc1)C(=O)O`, the Biological activity in the assay on Rattus norvegicus [1] came to 10%.

As for `CC[C@H](C)[C@H](NC(=O)[C@@H]1CCCN1C(=O)[C@H](Cc1c[nH]cn1)NC(=O)[C@@H](NC(=O)[C@H](Cc1ccc(O)cc1)NC(=O)[C@H](NC(=O)[C@H](CCCN=C(N)N)NC(=O)CNC)C(C)C)[C@@H](C)CC)C(=O)O`, the Biological activity in assay [3] is -0%.

Turning to `CC[C@H](C)[C@H](NC(=O)[C@H](Cc1ccc(O)cc1)NC(=O)[C@@H](NC(=O)[C@H](CCCN=C(N)N)NC(=O)[C@@H](N)CC(=O)O)C(C)C)C(=O)N[C@@H](Cc1c[nH]cn1)C(=O)N1CCC[C@H]1C(=O)N[C@@H](Cc1ccc(O)cc1)C(=O)O` (H-DRVYIHPY-OH), the values for the Biological activity (in the assay with Rattus norvegicus [1]; in assay [3]) were 83% and 100%, respectively.

For `CC[C@H](C)[C@H](NC(=O)[C@H](Cc1ccc(O)cc1)NC(=O)[C@@H](NC(=O)[C@H](CCCNC(=N)N)NC(=O)[C@@H](N)CC(=O)O)C(C)C)C(=O)N[C@@H](Cc1c[nH]cn1)C(=O)N1CCC[C@H]1C(=O)N[C@@H](C(=O)O)[C@@H](C)CC`, the Biological activity in the assay with Rattus norvegicus [1] was determined as 0.72%.

In the case of `CC[C@H](C)[C@H](NC(=O)C(C)NC(=O)[C@H](Cc1c[nH]cn1)NC(=O)[C@H](NC(=O)[C@@H](Cc1ccc(O)cc1)NC(=O)[C@@H](NC(=O)[C@H](CCCNC(=N)N)NC(=O)[C@@H](N)CC(=O)O)C(C)C)C(C)C)C(=O)O` (stereo in doubt), the Biological activity in assay [3] is -0%.

For the compound `CC[C@H](C)[C@H](NC(=O)[C@@H](Cc1ccc(O)cc1)NC(=O)[C@@H](NC(=O)[C@H](CCCNC(=N)N)NC(=O)CNC)C(C)C)C(=O)N[C@@H](Cc1c[nH]cn1)C(=O)N1CCC[C@H]1C(=O)N[C@@H](C(=O)O)C(C)C`, the Biological activity in assay [3] was -0%.
